16 molecules from ChEMBL document CHEMBL1287798, “3,5-disubstituted pyranone analogues of highly antifungally active furanones: conversion of biological effect from antifungal to cytostatic” (Bioorg Med Chem Lett, 2010) can be followed below.

Experiment [1] relates to Pichia kudriavzevii. Briefly: Antifungal activity against Candida krusei E28 by microdilution method. The experiment is classed as functional. In general terms: In broth dilution the organism is exposed to a series of concentrations in liquid medium.
In experiment [2] the test system is Trichophyton mentagrophytes. Briefly: Antifungal activity against Trichophyton mentagrophytes 445 by microdilution method. The experiment is classed as functional.
Experiment [3] concerns Clavispora lusitaniae. Briefly: Antifungal activity against Clavispora lusitaniae 2446/I by microdilution method.
Experiment [4] deals with Aspergillus fumigatus. Briefly: Antifungal activity against Aspergillus fumigatus 231 by microdilution method. The experiment is classed as functional.
Experiment [5] relates to Candida albicans. Description: Antifungal activity against Candida albicans ATCC 90028 by microdilution method. The experiment is classed as functional.
Experiment [6] has as its system Candida parapsilosis. Briefly: Antifungal activity against Candida parapsilosis ATCC 22019 by microdilution method. The experiment is classed as functional. The following applies: Lodderomyces parapsilosis.
Experiment [7] deals with Nannizzia gypsea. Briefly: Antifungal activity against Microsporum gypseum by microdilution method. The experiment is classed as functional.
Experiment [8] has as its system Candida albicans. Briefly: Antifungal activity against Candida albicans ATCC 44859 by microdilution method. The experiment is classed as functional.
In experiment [9] the test system is Trichosporon beigelii. Description: Antifungal activity against Trichosporon beigelii 1188 by microdilution method. The experiment is classed as functional.
The test system of experiment [10] is Candida tropicalis. Briefly: Antifungal activity against Candida tropicalis 156 by microdilution method. Type of experiment: functional.
The test system of experiment [11] is Nakaseomyces glabratus. Description: Antifungal activity against Candida glabrata 20/I by microdilution method. Type of experiment: functional.
For experiment [12], the system named is Pichia kudriavzevii. Briefly: Antifungal activity against Candida krusei ATCC 6258 by microdilution method. Type of experiment: functional.
Experiment [13] deals with Lichtheimia corymbifera. Briefly: Antifungal activity against Absidia corymbifera 272 by microdilution method. Type of experiment: functional.
Experiment [14] concerns L1210. Description: Growth inhibition of mouse L1210 cells. Type of experiment: functional, cell-based.
Experiment [15] relates to L1210. Briefly: Growth inhibition of mouse L1210 cells at 10 umol/L. Type of experiment: functional, cell-based. The essentials: (§1)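 Single-concentration cytostatic screen at 10 µmol L⁻¹ on mouse lymphocytic leukemia L1210 (ATCC CCL 219), human acute lymphoblastic leukemia CCRF-CEM T lymphoblastoid cells (ATCC CCL 119), human promyelocytic leukemia HL-60 (ATCC CCL 240) and human cervix carcinoma HeLa S3 (ATCC CCL 2.2).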

Experiment [16] deals with HT-29. Briefly: Growth inhibition of human HT-29 cells. The experiment is classed as functional, cell-based.
The subject of experiment [17] is HL-60. Briefly: Growth inhibition of human HL60 cells at 10 umol/L. The experiment is classed as functional, cell-based. The essentials:
as §1

One may read the MIC as the lowest concentration found to suppress growth. A higher MIC goes with weaker potency. By IC50 is commonly meant the concentration needed to halve the response being measured.

The source made the active and inactive calls. No cut-off for these calls is given here.

Regarding `CC(C)(C)C(=O)OCC1C=C(c2ccc(Br)cc2)C(=O)OC1` (configuration not stated), the minimum inhibitory concentration (MIC) in experiment [1], in experiment [2], in experiment [3], in [4], in [5] and in experiment [6] was at least 62.5 µM throughout. Also, the MIC in experiment [7], in experiment [8], in experiment [9], in experiment [10], in [11] and in experiment [12] was at least 62.5 µM throughout. Also, in [13], the minimal inhibitory concentration (MIC) was at least 62.5 µM.

Consider `O=C1OCC(COC(=O)c2ccccc2)C=C1c1ccc(Cl)c(Cl)c1` (configuration not stated), for which the MIC in [1], in experiment [2], in experiment [3], in [4], in experiment [5] and in experiment [6] was at least 62.5 µM each time. Besides, the MIC in experiment [7], in experiment [8], in [9], in experiment [10], in experiment [11] and in experiment [12] was at least 62.5 µM throughout. This molecule had a minimal inhibitory concentration (MIC) in [13] of at least 62.5 µM. In addition, in experiment [14], half-maximal inhibition (IC50) required 5.9 µM.

Turning to `O=C1OCC(COC(=O)c2ccccc2)C=C1c1ccc(Cl)cc1` (configuration not stated), the minimal inhibitory concentration (MIC) in [1], in experiment [2], in [3], in experiment [4], in experiment [5] and in experiment [6] was at least 62.5 µM in each case. In addition, the minimal inhibitory concentration (MIC) in experiment [7], in [8], in experiment [9], in [10], in experiment [11] and in [12] was at least 62.5 µM each time. The same molecule showed an MIC in experiment [13] of at least 62.5 µM. Further, the inhibition entry in experiment [15] and in [17] was “inactive” in each case. The molecule also registered an IC50 in [16] of 2.93 µM.

Take `CC(C)(C)C(=O)OCC1C=C(c2ccc(Cl)cc2)C(=O)OC1` (configuration not stated): the MIC in [1], in experiment [2], in [3], in experiment [4], in experiment [5] and in [6] was at least 62.5 µM each time. Further, the MIC in experiment [7], in experiment [8], in experiment [9], in experiment [10], in experiment [11] and in [12] was at least 62.5 µM throughout. Moreover, the MIC in experiment [13] is at least 62.5 µM.

For `CC(C)(C)C(=O)OCC1C=C(c2ccccc2)C(=O)OC1` (configuration not stated), the MIC in [1], in experiment [2], in experiment [3], in experiment [4], in experiment [5] and in experiment [6] was at least 62.5 µM in each case. The MIC in experiment [7], in [8], in [9], in experiment [10], in experiment [11] and in [12] was at least 62.5 µM throughout. The minimal inhibitory concentration (MIC) in [13] was at least 62.5 µM.

For `CC(=O)OCC1C=C(c2cccc(Cl)c2)C(=O)OC1` (configuration not stated), the MIC in [1], in [2], in experiment [3], in [4], in [5] and in [6] was at least 62.5 µM throughout. Also, the MIC in experiment [7], in experiment [8], in experiment [9], in experiment [10], in experiment [11] and in [12] was at least 62.5 µM each time. For the same molecule, the MIC in experiment [13] is at least 62.5 µM.

Consider `COc1ccc(C2=CC(COC(=O)c3ccccc3)COC2=O)cc1` (configuration not stated), for which the MIC in experiment [1], in experiment [2], in experiment [3], in [4], in [5] and in experiment [6] was at least 62.5 µM in each case. Moreover, the MIC in experiment [7], in experiment [8], in experiment [9], in [10], in [11] and in [12] was at least 62.5 µM throughout. Besides, the MIC in [13] is at least 62.5 µM.

As to `COc1ccc(C2=CC(COC(=O)C(C)(C)C)COC2=O)cc1` (configuration not stated), the minimum inhibitory concentration (MIC) in [1], in experiment [2], in experiment [3], in experiment [4], in experiment [5] and in experiment [6] was at least 62.5 µM in each case. Moreover, the minimal inhibitory concentration (MIC) in experiment [7], in [8], in experiment [9], in experiment [10], in [11] and in experiment [12] was at least 62.5 µM throughout. The molecule further came in with a minimal inhibitory concentration (MIC) in [13] of at least 62.5 µM.

As to `O=C1OCC(COC(=O)c2ccccc2)C=C1c1ccccc1` (configuration not stated), the MIC in experiment [1], in experiment [2], in experiment [3], in experiment [4], in experiment [5] and in experiment [6] was at least 62.5 µM in each case. Also, the MIC in experiment [7], in [8], in experiment [9], in experiment [10], in [11] and in [12] was at least 62.5 µM each time. This molecule also came in with a minimal inhibitory concentration (MIC) in [13] of at least 62.5 µM.

With `CC(C)(C)C(=O)OCC1C=C(c2cccc(Cl)c2)C(=O)OC1` (configuration not stated), the MIC in experiment [1], in experiment [2], in experiment [3], in [4], in experiment [5] and in [6] was at least 62.5 µM throughout. Moreover, the MIC in [7], in [8], in experiment [9], in experiment [10], in experiment [11] and in experiment [12] was at least 62.5 µM in each case. Also, in experiment [13], the MIC is at least 62.5 µM.

`COc1ccc(C2=CC(COC(C)=O)COC2=O)cc1` (configuration not stated): the MIC in experiment [1], in [2], in experiment [3], in [4], in experiment [5] and in experiment [6] was at least 62.5 µM each time. The MIC in experiment [7], in experiment [8], in [9], in experiment [10], in experiment [11] and in experiment [12] was at least 62.5 µM throughout. Besides, the MIC in experiment [13] is at least 62.5 µM.

In the case of `CC(=O)OCC1C=C(c2ccc(Cl)cc2)C(=O)OC1` (configuration not stated), the minimal inhibitory concentration (MIC) in experiment [1], in experiment [2], in experiment [3], in [4], in experiment [5] and in [6] was at least 62.5 µM throughout. The minimal inhibitory concentration (MIC) in [7], in [8], in [9], in experiment [10], in [11] and in experiment [12] was at least 62.5 µM in each case. The same molecule displayed an MIC in [13] of at least 62.5 µM.

For the molecule `CC(=O)OCC1C=C(c2ccccc2)C(=O)OC1` (configuration not stated), the minimal inhibitory concentration (MIC) in [1], in [2], in [3], in experiment [4], in experiment [5] and in experiment [6] was at least 62.5 µM throughout. The minimum inhibitory concentration (MIC) in experiment [7], in experiment [8], in [9], in experiment [10], in [11] and in experiment [12] was at least 62.5 µM each time. Further, the MIC in experiment [13] is at least 62.5 µM.

Regarding `O=C1OCC(COC(=O)c2ccccc2)C=C1c1cccc(Cl)c1` (configuration not stated), the MIC in experiment [1], in experiment [2], in [3], in experiment [4], in [5] and in [6] was at least 62.5 µM each time. Besides, the minimal inhibitory concentration (MIC) in [7], in experiment [8], in experiment [9], in experiment [10], in experiment [11] and in experiment [12] was at least 62.5 µM each time. Also, the minimum inhibitory concentration (MIC) in experiment [13] is at least 62.5 µM.

As for `CC(C)(C)C(=O)OCC1C=C(c2ccc(Cl)c(Cl)c2)C(=O)OC1` (configuration not stated), the minimal inhibitory concentration (MIC) in experiment [1], in experiment [2], in [3], in experiment [4], in experiment [5] and in experiment [6] was at least 62.5 µM throughout. The MIC in [7], in experiment [8], in experiment [9], in experiment [10], in [11] and in experiment [12] was at least 62.5 µM each time. Moreover, in experiment [13], the MIC is at least 62.5 µM.

Regarding `CC(=O)OCC1C=C(c2ccc(Br)cc2)C(=O)OC1` (configuration not stated), the MIC in [1], in experiment [2], in experiment [3], in [4], in [5] and in experiment [6] was at least 62.5 µM each time. Besides, the MIC in experiment [7], in experiment [8], in experiment [9], in experiment [10], in [11] and in experiment [12] was at least 62.5 µM in each case. Further, the MIC in experiment [13] is at least 62.5 µM.
